Results from different studies.
Lines come from different studies, so protocols differ.
Target: Tyrosine-protein kinase Blk (BLK, Homo sapiens, UniProt P51451)

| SMILES | observed | action | technique | concentration | endpoint | value |
| --- | --- | --- | --- | --- | --- | --- |
| COc1cc2ncnc(Nc3ccc(Oc4ccccc4)cc3C)c2cc1OC | enzyme activity | inhibitor | – | 1 µM | inhibition | 85% |
| COc1cc(Cl)c(C(=O)N[C@@H](CN[C@H]2CC[C@@H](N)CC2)Cc2ccc(C#N)cc2)cc1-c1ccc(CN[C@H](C)c2ccc(C)cc2)o1 | enzyme activity | inhibitor | – | 1 µM | remaining activity | 80% |
| Nc1nc(Nc2ccc(S(N)(=O)=O)cc2)nn1C(=O)c1c(F)cccc1F | cell-free assay | – | – | 0.5 µM | remaining signal | 90.1% |
| Cc1nccc(COC(=O)N2C[C@@H]3[C@@H](CNC(=O)c4ccc5[nH]nnc5c4)[C@@H]3C2)n1 | cell-free assay | – | competition with immobilised ligand | 1 µM | remaining binding | 93% |
| N#CCCc1ccc2c(c1)-c1[nH]c3ccc([N+](=O)[O-])cc3c1CC(=O)N2 | cell-free assay | – | – | 0.5 µM | remaining signal | 78.8% |
| Cc1ccc(NC(=O)c2ccc(C)c(C(F)(F)F)c2)cc1C#Cc1nn(C2CCC(O)CC2)c2ncnc(N)c12 (centres unmarked) | cell-free assay | – | – | 10 µM | remaining signal | 0% |
| COc1ccc2cc(OCC3(C(=O)O)CN(C(=O)c4ccc(F)cc4)C3)ccc2c1 | cell-free assay | – | competition with immobilised ligand | 1 µM | remaining binding | 93% |
| Cc1cc(NC(=O)c2cccc3cc(-c4cccc5[nH]nc(N)c45)ccc23)ccc1F | enzyme activity | inhibitor | – | 0.1 µM | activity vs control | 114% |
| O=C1Nc2ccc(Cl)cc2C1=Cc1cc(Cl)c(O)c(Cl)c1 | cell-free assay | – | – | 0.5 µM | remaining signal | 102% |
| O=C(Nc1cccnn1)N1CC(C/C=C/c2cncc(Oc3ccc(C(F)(F)F)cn3)n2)C1 | cell-free assay | – | competition with immobilised ligand | 1 µM | remaining binding | 65% |
| CC(C)(O)[C@H]1CC[C@H](Nc2ccc3ncc(-c4cccc(C(F)(F)F)c4)n3n2)CC1 | enzyme activity | inhibitor | – | 1 µM | remaining activity | 37.5% |
| CC(C)CC(=O)N1CCc2nc(-c3ccc(Br)cc3)nc(N(C)Cc3ccccc3)c2C1 | cell-free assay | – | competition with immobilised ligand | 0.1 µM | remaining binding | 84% |
| Nc1ncnc2occ(-c3ccc(NC(=O)Nc4cc(C(F)(F)F)ccc4F)cc3)c12 | cell-free assay | – | – | 20 µM | remaining signal | 0.45% |
| O=C(Nc1cnn(-c2csc(C(=O)NC3COC3)c2)c1)Nc1ccccc1Cl | enzyme activity | inhibitor | – | 5 µM | remaining activity | 79.2% |
| CCOCCn1cc(C(=O)Nc2ccc(-n3nc(-c4cccnc4)cc3C(F)(F)F)cn2)ccc1=O | cell-free assay | – | competition with immobilised ligand | 1 µM | remaining binding | 89% |
| Cc1ccc(C(=O)NCc2ccsc2)cc1C#Cc1cn(C(C)C)c2ncnc(N)c12 | enzyme activity | inhibitor | – | 1 µM | activity vs control | 4% |
| CC(C)(C)c1nc(-c2cccc(NS(=O)(=O)c3c(F)cccc3F)c2F)c(-c2ccnc(N)n2)s1 | enzyme activity | inhibitor | radiometric | 1 µM | remaining activity | 29% |
